Results from ChEMBL document CHEMBL4828738, “Design, synthesis and evaluation of novel 5-phenylthiophene derivatives as potent fungicidal of Candida albicans and antifungal reagents of fluconazole-resistant fungi” (Eur J Med Chem, 2021).
In brackets after ≈: the same amount, converted by molar mass.

Legend:
Candida albicans [1] = assay: Fungicidal activity against Candida albicans ATCC SC5314 assessed as inhibition of visible fungal growth measured after 48 hrs; type: functional
Candida albicans [2] = assay: Anti-biofilm activity in Candida albicans CPCC400616 assessed as inhibition of biofilm formation incubated for 24 hrs by XTT assay; type: functional
In short: (§1)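 C. albicans CPCC400616 suspension placed in wells at 37 °C. Non-adherent cells and medium were removed at 3, 6, 18 or 24 h and wells washed with PBS. Compounds were added at a range of concentrations in fresh RPMI 1640 and incubated a further 24 h at 37 °C. Biofilm metabolic activity was read by XTT reduction.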

Candida albicans [3] = assay: Anti-biofilm activity in Candida albicans CPCC400616 assessed as inhibition of biofilm formation incubated for 6 hrs by XTT assay; type: functional; in short: as §1
Candida albicans [4] = assay: Anti-biofilm activity in Candida albicans CPCC400616 assessed as inhibition of biofilm formation incubated for 3 hrs by XTT assay; type: functional; in short: as §1
Candida albicans [5] = assay: Antifungal activity against Candida albicans ATCC SC5314 assessed as fungal growth inhibition by CLSI protocol based method; type: functional
Candida albicans [6] = assay: Antifungal activity against Candida albicans CPCC400616 assessed as fungal growth inhibition by CLSI protocol based method; type: functional
Candida tropicalis = assay: Antifungal activity against Candida tropicalis CGMCC 2.3739 assessed as fungal growth inhibition by CLSI protocol based method; type: functional
Cryptococcus neoformans = assay: Antifungal activity against Cryptococcus neoformans CGMCC2.3161 assessed as fungal growth inhibition by CLSI protocol based method; type: functional
Candida parapsilosis = assay: Antifungal activity against Candida parapsilosis GIM2.190 assessed as fungal growth inhibition by CLSI protocol based method; type: functional; conditions: Lodderomyces parapsilosis
Nakaseomyces glabratus = assay: Antifungal activity against Candida glabrata assessed as fungal growth inhibition by CLSI protocol based method; type: functional
Pichia kudriavzevii = assay: Antifungal activity against Candida krusei GIM2.1 assessed as fungal growth inhibition by CLSI protocol based method; type: functional
[7] = molecular target: T1, Lanosterol 14-alpha demethylase (Candida albicans (strain SC5314 / ATCC MYA-2876) (Yeast), UniProt P10613); assay: Inhibition of CYP51 in Candida albicans assessed as lanosterol level at 0.015 ug/ml measured after 18 hrs by GC-MS analysis relative to control; set-up: scale not given: the % may be the effect or the level left; conditions: at 0.015 µg/mL
[8] = molecular target: T1, Lanosterol 14-alpha demethylase; assay: Inhibition of CYP51 in Candida albicans assessed as Ergosterol level at 0.015 ug/ml measured after 18 hrs by GC-MS analysis (reference value: 96.93 %); set-up: scale not given: the % may be the effect or the level left; conditions: at 0.015 µg/mL
[9] = molecular target: T1, Lanosterol 14-alpha demethylase; assay: Inhibition of CYP51 in Candida albicans assessed as Eburicol level at 0.015 ug/ml measured after 18 hrs by GC-MS analysis relative to control; set-up: scale not given: the % may be the effect or the level left; conditions: at 0.015 µg/mL
[10] = molecular target: T1, Lanosterol 14-alpha demethylase; assay: Inhibition of CYP51 in Candida albicans assessed as 14alpha-methylfecosterol level at 0.015 ug/ml measured after 18 hrs by GC-MS analysis relative to control; set-up: scale not given: the % may be the effect or the level left; conditions: at 0.015 µg/mL
[11] = molecular target: T1, Lanosterol 14-alpha demethylase; assay: Inhibition of CYP51 in Candida albicans assessed as other sterols level at 0.015 ug/ml measured after 18 hrs by GC-MS analysis relative to control; set-up: scale not given: the % may be the effect or the level left; conditions: at 0.015 µg/mL
THLE-2 = assay: Cytotoxicity against human THLE-2 cells assessed as reduction in cell viability measured after 96 hrs by MTT assay; type: ADME, cell-based; conditions: THLE-2, 96 h
A549 = assay: Cytotoxicity against human A549 cells assessed as reduction in cell viability measured after 96 hrs by MTT assay; type: ADME, cell-based; conditions: A549, 96 h
MCF7 = assay: Cytotoxicity against human MCF7 cells assessed as reduction in cell viability measured after 96 hrs by MTT assay; type: ADME, cell-based; conditions: MCF7, 96 h
[12] = Metabolic stability in human plasma assessed as parent compound remaining after 60 mins by LC-MS/MS analysis; type: ADME, cell-free; conditions: read-out: Stability
[13] = Metabolic stability in human plasma assessed as parent compound remaining after 120 mins by LC-MS/MS analysis; type: ADME, cell-free; conditions: read-out: Stability
[14] = Metabolic stability in human plasma assessed as half life after 60 mins by LC-MS/MS analysis; type: ADME, cell-free
Candida albicans [15] = assay: Anti-biofilm activity in Candida albicans CPCC400616 assessed as inhibition of biofilm formation measured up to 24 hrs by XTT assay; type: functional, organism-based; conditions: time hrs <=24
In short: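 C. albicans CPCC400616 suspension allowed to adhere in 96-well plates at 37 °C; non-adherent cells and medium removed after 3, 6, 18 or 24 h. Wells washed with PBS, compounds added at graded concentrations in fresh RPMI 1640, then incubated a further 24 h at 37 °C. Biofilm quantified semiquantitatively by XTT reduction. SMIC50 is the concentration inhibiting biofilm metabolic activity by 50%.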

Candida albicans [16] = assay: Fungicidal activity in Candida albicans CPCC400616 assessed as reduction in viable colony formation measured within 16 hrs by time kill assay; type: functional; conditions: time hrs <16
In short: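 Diluted samples were plated on PDA and incubated 24 h at 35 °C. CFU were counted and log10 CFU/mL was plotted against time. Detection limit was 100 CFU/mL. Run in triplicate.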

Candida albicans [17] = assay: Fungicidal activity in Candida albicans CPCC400616 assessed as reduction in viable colony formation measured after 24 hrs by time kill assay; type: functional, organism-based
Candida albicans [18] = assay: Antifungal activity against fluconazole-resistant Candida albicans 901 assessed as fungal growth inhibition by CLSI protocol based method
Candida albicans [19] = assay: Antifungal activity against fluconazole-resistant Candida albicans 904 assessed as fungal growth inhibition by CLSI protocol based method
Candida albicans [20] = assay: Antifungal activity against fluconazole-resistant Candida albicans 632 assessed as fungal growth inhibition by CLSI protocol based method
Candida albicans [21] = assay: Antifungal activity against fluconazole-resistant Candida albicans 100 assessed as fungal growth inhibition by CLSI protocol based method
Candida albicans [22] = assay: Antifungal activity against fluconazole-resistant Candida albicans 103 assessed as fungal growth inhibition by CLSI protocol based method
Candida albicans [23] = assay: Antifungal activity against fluconazole-resistant Candida albicans 311 assessed as fungal growth inhibition by CLSI protocol based method

T1 sequence (P10613 whole entry): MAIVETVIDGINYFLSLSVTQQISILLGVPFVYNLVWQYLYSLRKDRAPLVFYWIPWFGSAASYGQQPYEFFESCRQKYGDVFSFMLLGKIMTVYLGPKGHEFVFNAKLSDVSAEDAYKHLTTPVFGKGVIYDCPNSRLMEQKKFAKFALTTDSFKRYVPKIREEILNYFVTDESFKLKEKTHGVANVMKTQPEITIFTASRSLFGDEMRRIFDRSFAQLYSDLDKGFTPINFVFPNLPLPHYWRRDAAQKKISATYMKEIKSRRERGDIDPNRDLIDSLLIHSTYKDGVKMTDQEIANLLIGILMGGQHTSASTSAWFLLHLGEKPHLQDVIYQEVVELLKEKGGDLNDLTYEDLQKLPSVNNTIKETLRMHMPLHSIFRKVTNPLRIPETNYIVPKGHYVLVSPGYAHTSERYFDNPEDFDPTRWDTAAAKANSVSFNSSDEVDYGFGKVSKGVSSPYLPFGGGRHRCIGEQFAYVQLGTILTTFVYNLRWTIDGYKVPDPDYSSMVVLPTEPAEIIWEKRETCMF

Cc1ccc(C(=O)C(Cn2ccnc2)NC(=O)c2ccc(-c3ccc(Cl)cc3)s2)cc1 (stereo unspecified)
MFC (Candida albicans [1]): 0.125 µg/mL (≈ 0.278 µM) | MBIC50 (Candida albicans [2]): >64 µg/mL | MBIC50 (Candida albicans [3]): 8 µg/mL | MBIC50 (Candida albicans [4]): 1 µg/mL | MIC (Candida albicans [5]): < 0.03 µg/mL | MIC (Candida albicans [6]): < 0.03 µg/mL | MIC (Candida tropicalis): < 0.03 µg/mL | MIC (Cryptococcus neoformans): 0.5 µg/mL (≈ 1.11 µM) | MIC (Candida parapsilosis): 0.5 µg/mL (≈ 1.11 µM) | MIC (Nakaseomyces glabratus): 0.25 µg/mL (≈ 0.556 µM) | MIC (Pichia kudriavzevii): 1 µg/mL (≈ 2.22 µM) | Activity [7]: 42.91% | Activity [8]: 5.06% | Activity [9]: 31.02% | Activity [10]: 3.2% | Activity [11]: 8.64% | IC50 (THLE-2): 16.1 µM | IC50 (A549): 19.1 µM | IC50 (MCF7): > 30 µM | remaining at 1 h [12]: 93.1% | remaining at 2 h [13]: 89.5% | half-life [14]: > 4.8 h | Activity (Candida albicans [15]): Dose-Dependent Effect | Activity (Candida albicans [16]): 2 log10CFU/ml | Activity (Candida albicans [17]): Dose-Dependent Effect | MIC (Candida albicans [18]): 1 µg/mL (≈ 2.22 µM) | MIC (Candida albicans [19]): 0.25 µg/mL (≈ 0.556 µM) | MIC (Candida albicans [20]): 1 µg/mL (≈ 2.22 µM) | MIC (Candida albicans [21]): 0.5 µg/mL (≈ 1.11 µM) | MIC (Candida albicans [22]): 1 µg/mL (≈ 2.22 µM) | MIC (Candida albicans [23]): 1 µg/mL (≈ 2.22 µM)
